{
  "source": "paper PMC3107735",
  "about": "(Biochemistry, 2011)",
  "key": {"thrombin [1]": {"target": "T1, thrombin (Bos taurus, UniProt P00735)", "assay": "Isothermal titration calorimetry", "format": "binding, bovine", "details": "for Ka / N (stoichiometry of binding) / ΔH / -TΔS / ΔG: thrombin in cell, 25°C; for Ka / N (stoichiometry of binding) / ΔH: pH 7.4; for -TΔS: computed from ΔG-ΔH; for ΔG: obtained from KA"}, "aptamer-thrombin complex": {"target": "aptamer-thrombin complex (Bos taurus, UniProt P00735)", "assay": "ITC, ligand titrated into pre-formed aptamer-thrombin complex", "format": "binding, bovine", "details": "apt-thrombin in cell, 25°C; for Ka / N (stoichiometry of binding) / ΔH: pH 7.4; for -TΔS: computed from ΔG-ΔH; for ΔG: obtained from KA"}, "TM45-thrombin": {"target": "TM45-thrombin (Bos taurus, UniProt P00735)", "assay": "ITC, ligand titrated into TMEGF45-thrombin complex", "format": "binding, bovine", "details": "TM45-thrombin in cell, 25°C; for Ka / N (stoichiometry of binding) / ΔH: pH 7.4; for -TΔS: computed from ΔG-ΔH; for ΔG: obtained from KA"}, "thrombin [2]": {"target": "T1, thrombin", "details": "DSC; increases from 57°C for thrombin; cited from earlier work"}, "PPACK-thrombin": {"target": "PPACK-thrombin (Bos taurus, UniProt P00735)", "assay": "ITC, ligand titrated into PPACK-thrombin", "format": "binding, bovine", "details": "ppack-thrombin in cell, 25°C; for Ka / N (stoichiometry of binding) / ΔH: pH 7.4; for -TΔS: computed from ΔG-ΔH; for ΔG: obtained from KA", "in_short": "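Bovine α-thrombin treated with PPACK (1.1 μmol per 1 mL fraction, 3 h shaking, room temperature), re-purified by size exclusion the same day, and held at 6.5 μM in the cell (BCA). Buffer was 50 mM Bis-tris propane pH 7.4, 150 mM NaCl, 2.5 mM CaCl2. Degassed ligand at 65-70 μM was injected at 25°C with a 180 s initial delay. Heats were integrated and corrected for dilution; ΔG came from Ka and -TΔS from ΔG-ΔH.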"}, "thrombin [3]": {"target": "T1, thrombin", "assay": "Differential scanning calorimetry", "design": "species or system bovine", "details": "DSC; 25 μM thrombin; thrombin alone 56.9°C or 57.9°C (Figure 6 legend)"}},
  "note": "“And” between values parts separate entries of the source, which are not always exact repeats. Identical values can stand only once.",
  "data": [
    {"molecule": "CCC1CCN(C(=O)[C@H](CCCNC(=N)N)NS(=O)(=O)c2cccc3c(N(C)C)cccc23)CC1", "note": "[DAPA, dansyl-L-arginine-(3-ethyl-1,5-pantanediyl) amide]", "values": [
      {"measurement": "Ka", "setting": "thrombin [1]; with 2.5 mM calcium", "result": "4.5 ± 0.5 ×10^7 M^-1"},
      {"measurement": "N (stoichiometry of binding)", "setting": "thrombin [1]; with 2.5 mM calcium", "result": "0.9 ± 0.1"},
      {"measurement": "ΔH", "setting": "thrombin [1]; with 2.5 mM calcium", "result": "-6.2 ± 0.04", "unit": "kcal/mol"},
      {"measurement": "-TΔS", "setting": "thrombin [1]; with 2.5 mM calcium", "result": "-4.2 ± 0.1", "unit": "kcal/mol"},
      {"measurement": "ΔG", "setting": "thrombin [1]; with 2.5 mM calcium", "result": "-10.4 ± 0.1", "unit": "kcal/mol"},
      {"measurement": "Ka", "setting": "thrombin [1]; without calcium", "result": "4.5 ± 2.5 ^1 ×10^7 M^-1"},
      {"measurement": "N (stoichiometry of binding)", "setting": "thrombin [1]; without calcium", "result": "0.9 ± 0.1"},
      {"measurement": "-TΔS", "setting": "thrombin [1]; without calcium", "result": "-4.4 ± 0.6", "unit": "kcal/mol"},
      {"measurement": "ΔG", "setting": "thrombin [1]; without calcium", "result": "-10.3 ± 0.4", "unit": "kcal/mol"},
      {"measurement": "Ka", "setting": "aptamer-thrombin complex; with 2.5 mM calcium", "result": "5.6 ± 2.1 ×10^7 M^-1"},
      {"measurement": "N (stoichiometry of binding)", "setting": "aptamer-thrombin complex; with 2.5 mM calcium", "result": "1.06 ± 0.08"},
      {"measurement": "ΔH", "setting": "aptamer-thrombin complex; with 2.5 mM calcium", "result": "-4.8 ± 0.2", "unit": "kcal/mol"},
      {"measurement": "-TΔS", "setting": "aptamer-thrombin complex; with 2.5 mM calcium", "result": "-5.7 ± 0.4", "unit": "kcal/mol"},
      {"measurement": "ΔG", "setting": "aptamer-thrombin complex; with 2.5 mM calcium", "result": "-10.5 ± 0.3", "unit": "kcal/mol"},
      {"measurement": "Ka", "setting": "aptamer-thrombin complex; without calcium", "result": "5.8 ± 0.37 ×10^7 M^-1"},
      {"measurement": "N (stoichiometry of binding)", "setting": "aptamer-thrombin complex; without calcium", "result": "1.11 ± 0.1"},
      {"measurement": "ΔH", "setting": "aptamer-thrombin complex; without calcium", "result": "-4.2 ± 0.3", "unit": "kcal/mol"},
      {"measurement": "-TΔS", "setting": "aptamer-thrombin complex; without calcium", "result": "-6.4 ± 0.7", "unit": "kcal/mol"},
      {"measurement": "ΔG", "setting": "aptamer-thrombin complex; without calcium", "result": "-10.6 ± 0.4", "unit": "kcal/mol"},
      {"measurement": "Ka", "setting": "TM45-thrombin; with 2.5 mM calcium", "result": "5.9 ± 2.2 ×10^7 M^-1"},
      {"measurement": "N (stoichiometry of binding)", "setting": "TM45-thrombin; with 2.5 mM calcium", "result": "1.00 ± 0.06"},
      {"measurement": "ΔH", "setting": "TM45-thrombin; with 2.5 mM calcium", "result": "-5.0 ± 0.1", "unit": "kcal/mol"},
      {"measurement": "-TΔS", "setting": "TM45-thrombin; with 2.5 mM calcium", "result": "-5.5 ± 0.2", "unit": "kcal/mol"},
      {"measurement": "ΔG", "setting": "TM45-thrombin; with 2.5 mM calcium", "result": "-10.5 ± 0.2", "unit": "kcal/mol"},
      {"measurement": "Ka", "setting": "TM45-thrombin; without calcium", "result": "5.0 ± 1.8 ×10^7 M^-1"},
      {"measurement": "N (stoichiometry of binding)", "setting": "TM45-thrombin; without calcium", "result": "0.86 ± 0.02"},
      {"measurement": "ΔH", "setting": "TM45-thrombin; without calcium", "result": "-4.5 ± 0.2", "unit": "kcal/mol"},
      {"measurement": "-TΔS", "setting": "TM45-thrombin; without calcium", "result": "-6.0 ± 0.4", "unit": "kcal/mol"},
      {"measurement": "ΔG", "setting": "TM45-thrombin; without calcium", "result": "-10.5 ± 0.2", "unit": "kcal/mol"}
    ]},
    {"molecule": "NC(N)=NCCC[C@H](NC(=O)[C@@H]1CCCN1C(=O)[C@H](N)Cc1ccccc1)C(=O)CCl", "note": "[PPACK, DPhe-Pro-Arg-chloromethyl ketone]", "values": [
      {"measurement": "Tm of thrombin with ligand bound at the active site", "setting": "thrombin [2]", "result": 70, "unit": "°C"}
    ]},
    {"molecule": "GGTTGGTGTGGTTGG [aptamer]", "values": [
      {"measurement": "N (stoichiometry of binding)", "setting": "thrombin [1]; with 2.5 mM calcium", "result": "0.87 ± 0.04"},
      {"measurement": "ΔH", "setting": "thrombin [1]; with 2.5 mM calcium", "result": "-22.4 ± 0.1", "unit": "kcal/mol"},
      {"measurement": "-TΔS", "setting": "thrombin [1]; with 2.5 mM calcium", "result": "12.6 ± 1.0", "unit": "kcal/mol"},
      {"measurement": "ΔG", "setting": "thrombin [1]; with 2.5 mM calcium", "result": "-9.8 ± 0.1", "unit": "kcal/mol"},
      {"measurement": "Ka", "setting": "thrombin [1]; without calcium", "result": "0.9 ± 0.2 ×10^7 M^-1"},
      {"measurement": "N (stoichiometry of binding)", "setting": "thrombin [1]; without calcium", "result": "0.96 ± 0.1"},
      {"measurement": "ΔH", "setting": "thrombin [1]; without calcium", "result": "-20.2 ± 0.8", "unit": "kcal/mol"},
      {"measurement": "ΔH", "setting": "thrombin [1]; without calcium, listed as DNA aptamer", "result": -20.2, "unit": "kcal/mol"},
      {"measurement": "-TΔS", "setting": "thrombin [1]; without calcium", "result": "10.5 ± 0.9", "unit": "kcal/mol"},
      {"measurement": "ΔG", "setting": "thrombin [1]; without calcium", "result": "-9.7 ± 0.2", "unit": "kcal/mol"},
      {"measurement": "Ka", "setting": "PPACK-thrombin; with 2.5 mM calcium", "result": "1.4 ± 0.6 ×10^7 M^-1"},
      {"measurement": "N (stoichiometry of binding)", "setting": "PPACK-thrombin; with 2.5 mM calcium", "result": "0.9 ± 0.1"},
      {"measurement": "ΔH", "setting": "PPACK-thrombin; with 2.5 mM calcium", "result": "-21.0 ± 0.3", "unit": "kcal/mol"},
      {"measurement": "-TΔS", "setting": "PPACK-thrombin; with 2.5 mM calcium", "result": "11.3 ± 0.004", "unit": "kcal/mol"},
      {"measurement": "ΔG", "setting": "PPACK-thrombin; with 2.5 mM calcium", "result": "-9.7 ± 0.3", "unit": "kcal/mol"},
      {"measurement": "Ka", "setting": "PPACK-thrombin; without calcium", "result": "0.8 ± 0.1 ×10^7 M^-1"},
      {"measurement": "N (stoichiometry of binding)", "setting": "PPACK-thrombin; without calcium", "result": "0.98 ± 0.02"},
      {"measurement": "ΔH", "setting": "PPACK-thrombin; without calcium", "result": "-17.7 ± 1.1", "unit": "kcal/mol"},
      {"measurement": "-TΔS", "setting": "PPACK-thrombin; without calcium", "result": "8.3 ± 1.2", "unit": "kcal/mol"},
      {"measurement": "ΔG", "setting": "PPACK-thrombin; without calcium", "result": "-9.4 ± 0.8", "unit": "kcal/mol"},
      {"measurement": "melting (denaturation) temperature of thrombin with ligand bound at exosite 1", "setting": "thrombin [3]", "result": "57.9 °C and 58.7 °C"}
    ]},
    {"molecule": "calcium", "values": [
      {"measurement": "change in heat upon addition to thrombin in the cell (ITC)", "setting": "thrombin [1]; calcium added to thrombin in the cell", "result": "no measurable direct binding"}
    ]}
  ]
}
